Autophagy mod: autophagy modulation, high-content screen; MEF GFP-LC3 puncta imaging; test concentration mostly 10 µM; calls only at 10 µM (by protocol); hit rate 0.98% among 190,000; AID 463193;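 active means percentage of spot-positive cells more than 3 SD above its plate mean, without a fluorescence outlier flag or 80% toxicity; inconclusive means no clear call, values can overlap the other calls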;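 further: spot-positive cell cutoff set from DMSO-treated cells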
Dynein transport: dynein cargo transport inhibition. AID 1381. hit rate 0.47% among 220,000. z-score, hits read low. 3617.4 mouse cells, GR-EGFP nuclear translocation imaging; test concentration mostly 20 µM; stimulated with dexamethasone, 1 µM; hits give low values;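 active means plate z-score of nuclear minus cytoplasmic receptor signal below a set negative limit, without overly bright fluorescence or cell loss, cut at about -3.5 in these data, passing the limit was not always enough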;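 further: z-score of nuclear minus cytoplasmic ring GR-EGFP intensity difference per well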
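Buffer or medium: tet-free, stripped-serum medium; Also added: dexamethasone, 1.0 µM final; Technique: high-content fluorescence imaging after fixation; Times: 48 h induction, 1 h compound, 30 min dex at 37 °C; Read-out: per-cell GR-EGFP intensity, nucleus versus surrounding cytoplasmic ring, well-averaged.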
MT stabilize HCS: stabilizes microtubules in HeLa cells | HeLa tubulin immunostaining HCS, 24 h; share of cells brighter than vehicle mean+2SD | % tubulin-high responders, % at 10 µM | hit rate 0.83% among 200,000;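 active means plate Z-score above 3 for both tubulin-high and condensed-nucleus cell shares, with cell loss under 80%, at 10 µM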;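 further: anti alpha tubulin signal scored within the nucleus-defined area of each cell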
Lmaj promast: Leishmania major promastigote growth inhibition | Leishmania major promastigotes, resazurin fluorescence viability | inhibition, % at 10 µM | hit rate 9% among 200,000 | AID 1063; in the data active means inhibition above about 50%;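 further: promastigotes grown with compound for 44 hours at 28 °C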
b-catenin transl: beta-catenin nuclear translocation modulation; HeLa beta-catenin nuclear translocation, immunofluorescence imaging; nuclear translocation activity, % at 5 µM; hit rate 0.3% among 190,000; AID 1665;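 active means nuclear translocation activity above 50% at 5 µM, with a well cell count of 50 or more; inconclusive means wells under 50 cells across six images, flagged as toxic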;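 further: per-cell ratio of nuclear to cytoplasmic median beta-catenin stain intensity; plate controls were DMSO negative control for no effect and GSK-3 inhibitor IX positive control for full effect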
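Test system: human HeLa cells, endogenous beta-catenin. Times: 24 h compound exposure, 37°C. Measured by: beta-catenin immunofluorescence imaging with DAPI.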
CHOP inhibitor: blocks CHOP induction under ER stress; hit rate 3.8% among 220,000; AID 2732; inhibition, % at 10 µM; CHO-K1 CHOP-promoter luciferase, tunicamycin-induced, 15-18 h;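 active means compounds that reduced the stress-induced luciferase reporter signal by more than about 70% of percent inhibition, limit read from the data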;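 further: 0% = tunicamycin plus vehicle and 100% = wells without tunicamycin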
Dynein confirm: dynein cargo transport inhibition, confirmation | shares compounds with Dynein transport | 3617.4 GR-EGFP nuclear translocation imaging, dexamethasone-induced | calls only at 20 µM | hit rate 69% among 1,000;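 active means inhibition of receptor movement into the nucleus at or above a set limit in both runs, with normal cell brightness and cell count; inconclusive means limit reached in only one run, brightness and count normal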;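 further: dexamethasone at 1 µM final in well for 30 min; nuclear minus cytoplasmic GR-EGFP mean intensity difference in channel 2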
CHOP inh conf: confirmation of CHOP induction inhibitors; shares compounds with CHOP inhibitor; CHO-CHOP promoter luciferase reporter, tunicamycin-induced, luminescence; inhibition, % at 10 µM; hit rate 45% among 2,100; AID 504437;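 active means mean of three repeat readings of reporter signal inhibition above a set limit, cut at about 70% in these data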;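 further: 0% = tunicamycin plus vehicle and 100% = wells lacking tunicamycin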
* marks the source's active call; other numbers are inactive results; i = inactive; u = inconclusive; x = no result given; + = active, no number. Sampled rows, rich in hits. Any-hit rate of the full collection: about 12%.

SMILES	Autophagy mod	Dynein transport	MT stabilize HCS	Lmaj promast	b-catenin transl	CHOP inhibitor	CHOP inh conf	others
O=[N+]([O-])c1c(NCCCO)cc(Sc2ccc(Cl)cc2)c2nonc12	i	-4.7*	2	-4	-2	111*	141*	Dynein confirm=+
COc1cc2c(cc1OC)C(Nn1cnnc1)=NC1(CCCC1)C2	x	-0.85	x	x	0	1	x
O=C(CN(C(=O)CCC(=O)Nc1nccs1)C1CCCC1)NCc1ccc2c(c1)OCO2	i	-0.21	4	-5	-1	20	x
Cc1ccccc1/C=N/Nc1ccnc2cc(Cl)ccc12	i	-0.65	4	98*	0	107*	88*
Cc1ccc(S(=O)(=O)N2CCN(C(=S)NCc3ccc4c(c3)OCO4)CC2)cc1	i	0.32	3	21	-3	38	x
CC(C)CCn1c(N2CCN(c3cccc(Cl)c3)CC2)nc2c1c(=O)[nH]c(=O)n2C	i	0.064	2	12	3	106*	66
COc1ccc(-c2[nH]ncc2N=Nc2cc(C)cc(C)c2)cc1	i	-0.58	16*	25	12	104*	102*
CC(CO)(CO)NCc1ccc(-c2ccccc2)cc1	i	1.2	5	44	0	4	x
CCOc1ccc(-c2cc(CCCC(=O)NCc3ccc(C)cc3)no2)cc1	i	0.78	4	-1	-4	96*	78*
CC(Oc1ccccc1)C(=O)N=Nc1c(O)[nH]c2ccc(Br)cc12 (stereo unspecified)	i	-0.43	3	-4	-1	101*	-4
OC1(c2ccc(Br)cc2)CCNCC1	i	-0.32	1	84*	-1	101*	25
Cn1c(=O)n(Cc2ccc(F)cc2)c(=O)c2c1nc1n2CCCN1C1CCCCC1	i	-0.65	1	3	-6	103*	26
COC(=O)c1ccc2c(c1)C(C)(C)C(/C=C/c1ccc(O)cc1)=[N+]2C	i	-3.6*	41*	101*	41	112*	138*	Dynein confirm=u
CC1=C(C)/C(=N\OS(=O)(=O)c2ccccc2)C=CC1=O	i	-2.4	1	101*	-6	x	124*
COC(=O)Cn1c(=N)n(CCN2CCCCC2)c2ccccc21	i	-0.73	5	3	1	-4	x
O=C(Nc1ccc(F)cc1)Nc1nnc(-c2ccncc2)s1	i	0.075	3	27	4	47	x
NC(=O)c1ncc(C(F)(F)F)cc1Oc1cccnc1	i	-0.66	3	-5	2	16	x
O=c1[nH]c2ccc(S(=O)(=O)N3CCC(Cc4ccccc4)CC3)cc2o1	i	-0.23	3	-11	-1	100*	16
COc1ccc(C(CCNCc2ccc(F)cc2)c2ccc(F)cc2)cc1 (stereo unspecified)	i	-0.55	4	72*	-1	101*	105*
O=C1CCCS(=O)(=O)c2ccccc21	i	0.3	2	0	-1	2	x
COc1cc(Cl)cc(NC(=O)CCN2CCN(C)CC2)c1	i	-0.84	3	-2	-4	1	x
CC(C)Cn1c2c(c(=O)[nH]c1=O)C(C(F)(F)F)(C(F)(F)F)N=C(CCC1CCCCC1)N2	i	0.012	4	80*	-1	102*	82*
O=C(NCc1ccccc1)c1cc(-c2ccncc2)nc2ccc(S(=O)(=O)N3CCOCC3)cc12	i	-0.55	4	1	-2	103*	108*
CCOc1cc(/C=N/NC(=O)Cc2ccc(C(F)(F)F)cc2[N+](=O)[O-])c(Br)cc1OC	i	-0.35	3	-7	-1	101*	100*
COc1cccc(C2CC(c3cccs3)=NN2S(C)(=O)=O)c1 (stereo unspecified)	i	-0.57	2	-4	5	-16	x
SMILES	Autophagy mod	Dynein transport	MT stabilize HCS	Lmaj promast	b-catenin transl	CHOP inhibitor	CHOP inh conf	others
COc1cccc(S(=O)(=O)Nc2ccc3sc(C)nc3c2)c1	i	0.64	2	0	x	1	x
O=C(CCl)N(c1ccccc1)C1CCCCC1	u	-0.87	4	89*	3	107*	16
Cc1cc(Cl)n2c(nc3ccccc32)c1C#N	i	-5.2*	8	100*	106*	108*	133*	Dynein confirm=+
Cc1nc(Nc2nc(CSc3nc4ccccc4[nH]3)cc(=O)[nH]2)nc2ccccc12	i	-0.017	4	47	5	99*	87*
COc1ccc(CNC[C@@H](CCCCN(C)Cc2ccc(OC)cc2)N2C[C@H](c3ccccc3)N(CCc3ccc(Cl)c(Cl)c3)C(=O)C2=O)cc1	+	4.1	40	100*	u	105*	-131
Cc1nn(-c2ccccc2Cl)c(Cl)c1/C=N/Nc1nc2ccccc2s1	i	-0.54	4	59*	-2	97*	98*
CCOc1ccc(C(=O)NC(=S)Nc2ccc(NC(=O)CC)cc2)cc1[N+](=O)[O-]	i	1.1	2	-1	0	-20	x
COc1cccc(C2CC(=O)Nc3cc4c(cc32)OCCO4)c1OC(C)C (stereo unspecified)	i	0.23	5	10	0	28	x
O=C(COc1ccc(Cl)cc1)Nc1ccccc1C(=O)NCc1ccco1	i	-1.3	6	3	2	97*	-8
O=C(NCc1ccccn1)c1coc(=O)c(Br)c1	i	-4.1*	4	5	0	-1	x	Dynein confirm=i
COc1ccc(-c2csc(NC(=O)C3=NN(c4ccccc4)C(=O)CC3)n2)cc1	i	-0.82	3	13	-2	10	x
COc1ccc(NC(=O)c2oc3ccccc3c2NC(=O)C(C)(C)C)cc1	i	0.45	5	24	-1	103*	14
CN(C)c1cc(=O)n2c(n1)SCCC2	i	0.65	4	-5	-2	-26	x
O=C1Nc2ccc(Br)cc2/C1=C/C(=O)c1ccc2c(c1)OCO2	x	-0.46	x	x	7	107*	-37
Cc1cccc(N2CCN(C(=O)CS(=O)(=O)Cc3nc(-c4ccccc4F)oc3C)CC2C)c1 (stereo unspecified)	i	0.33	3	7	3	98*	80*
Fc1ccc(C2c3cccn3CCN2C(=S)Nc2cccc(F)c2)cc1 (stereo unspecified)	i	0.22	3	21	-3	56	x
CCN1CCCC(CO)(Cc2ccccc2)C1 (stereo unspecified)	i	-0.46	1	1	0	21	x
Nc1c(C(=O)Nc2ccc(S(=O)(=O)N3CCCC3)cc2)sc2nc3ccc(OC(F)(F)F)cc3cc12	+	-7.4	8	49	0	106*	112*
